According to ChEMBL document CHEMBL1137665, “Antistaphylococcal activity of CG400549, a new experimental FabI inhibitor, compared with that of other agents” (2007):
≈ marks a conversion by molar mass, not a printed value.

Tests used:
Staphylococcus aureus [1] = assay: Antimicrobial activity against panton-valentine leukocidin-negative community-acquired methicillin-resistant Staphylococcus aureus 481 after 37 passages with Linezolid measured after 10 antibiotic-free subculture by multi-step resistance selection technique; type: functional
Method in brief: (§1)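 Mutants from multistep daily serial passage in subinhibitory drug were then subcultured daily 10 times on antibiotic-free medium. MIC was redetermined after these subcultures to assess stability. Clone identity was checked by pulsed-field gel electrophoresis.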

Staphylococcus aureus [2] = assay: Antimicrobial activity against vancomycin-intermediate Staphylococcus aureus 504 after 22 passages by multi-step resistance selection technique; type: functional
Method in brief: (§2)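 Multistep selection: S. aureus strains (MSSA and MRSA, including VISA and VRSA) were passaged serially once daily in subinhibitory concentrations of each antimicrobial. Mutant and parent identities were confirmed by pulsed-field gel electrophoresis at the end of the study. Mutant MIC stability was checked after 10 daily subcultures on antibiotic-free media.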

Staphylococcus aureus [3] = assay: Antimicrobial activity against methicillin-susceptible Staphylococcus aureus 543 after 15 passages by multi-step resistance selection technique; type: functional
Method in brief: (§3)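 Multistep selection by daily serial passage of each strain in subinhibitory drug concentrations for the stated number of passages. Mutant MIC was then determined. Identity of mutants and parents was confirmed by pulsed-field gel electrophoresis.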

Staphylococcus aureus [4] = assay: Antimicrobial activity against methicillin and vancomycin-resistant Staphylococcus aureus 510 after single-step resistance selection by agar dilution CLSI method; type: functional
Method in brief: (§4)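 Single-step selection on drug-containing agar across 10 strains (2 MSSA, 8 MRSA, including VRSA and VISA). Colonies arising on confluent background growth were retested by CLSI agar dilution MIC. Resistance was defined as an MIC more than 4× the parent MIC.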

Staphylococcus aureus [5] = assay: Antimicrobial activity against methicillin-susceptible Staphylococcus aureus 540 after single-step resistance selection by agar dilution CLSI method; type: functional; method in brief: as §4
Staphylococcus aureus [6] = assay: Antimicrobial activity against methicillin-susceptible Staphylococcus aureus by agar dilution CLSI method; type: functional
Method in brief: (§5)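 CLSI agar dilution MIC against S. aureus clinical isolates. Calcium was added to the medium for daptomycin testing. Vancomycin plates were read after a full 24-h incubation.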

Staphylococcus aureus [7] = assay: Antimicrobial activity against methicillin-resistant Staphylococcus aureus by agar dilution CLSI method; type: functional; method in brief: as §5
Staphylococcus aureus [8] = assay: Antimicrobial activity against methicillin-resistant Staphylococcus aureus 490 after single-step resistance selection by agar dilution CLSI method; type: functional; method in brief: as §4
Staphylococcus aureus [9] = assay: Antimicrobial activity against panton-valentine leukocidin-negative community-acquired methicillin-resistant Staphylococcus aureus 481 after 37 passages by multi-step resistance selection technique; type: functional; method in brief: as §3
Staphylococcus aureus [10] = assay: Antimicrobial activity against panton-valentine leukocidin-positive community-acquired methicillin-resistant Staphylococcus aureus 490 after 22 passages with Linezolid measured after 10 antibiotic-free subculture by multi-step resistance selection technique; type: functional
Method in brief: (§6)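 Multistep-selected mutants (daily passage at subinhibitory drug levels) then subcultured 10 times daily on antibiotic-free medium; MIC redetermined afterwards and compared with the MIC recorded at the end of selection; clone identity to parent checked by pulsed-field gel electrophoresis.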

Staphylococcus aureus [11] = assay: Antimicrobial activity against methicillin-resistant vancomycin-intermediate Staphylococcus aureus 504 after single-step resistance selection by agar dilution CLSI method; type: functional; method in brief: as §4
Staphylococcus aureus [12] = assay: Antimicrobial activity against methicillin-susceptible Staphylococcus aureus 540 after 36 passages with Linezolid measured after 10 antibiotic-free subculture by multi-step resistance selection technique; type: functional; method in brief: as §1
Staphylococcus aureus [13] = assay: Antimicrobial activity against methicillin-susceptible Staphylococcus aureus 543 after single-step resistance selection by agar dilution CLSI method; type: functional; method in brief: as §4
Staphylococcus aureus [14] = assay: Antimicrobial activity against community-acquired vancomycin-intermediate Staphylococcus aureus 504 by agar dilution CLSI method; type: functional; method in brief: as §5
Staphylococcus aureus [15] = assay: Antimicrobial activity against methicillin-resistant vancomycin-intermediate Staphylococcus aureus 555 after single-step resistance selection by agar dilution CLSI method; type: functional; method in brief: as §4
Staphylococcus aureus [16] = assay: Antimicrobial activity against vancomycin-resistant Staphylococcus aureus 509 Michigan after 28 passages by multi-step resistance selection technique; type: functional
Method in brief: (§7)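 Multistep selection: 10 S. aureus strains (8 MRSA incl. two VRSA, two VISA; 2 MSSA) serially passaged daily at subinhibitory concentrations of each antimicrobial; MICs of mutants retested and compared with parent; clone identity versus parent confirmed by pulsed-field gel electrophoresis at study end.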

Staphylococcus aureus [17] = assay: Antimicrobial activity against methicillin-resistant Staphylococcus aureus 547 after 48 passages by multi-step resistance selection technique; type: functional; method in brief: as §3
Staphylococcus aureus [18] = assay: Antimicrobial activity against methicillin-susceptible Staphylococcus aureus 543 after 15 passages with Linezolid measured after 10 antibiotic-free subculture by multi-step resistance selection technique; type: functional; method in brief: as §1
Staphylococcus aureus [19] = assay: Antimicrobial activity against methicillin-resistant Staphylococcus aureus 547 after single-step resistance selection by agar dilution CLSI method; type: functional; method in brief: as §4
Staphylococcus aureus [20] = assay: Antimicrobial activity against vancomycin-intermediate Staphylococcus aureus 504 after 22 passages with Linezolid measured after 10 times antibiotic-free subculture by multi-step resistance selection technique; type: functional; method in brief: as §6
Staphylococcus aureus [21] = assay: Antimicrobial activity against vancomycin-resistant Staphylococcus aureus 510 Hershey after 50 passages by multi-step resistance selection technique; type: functional; method in brief: as §7
Staphylococcus aureus [22] = assay: Antimicrobial activity against methicillin-resistant Staphylococcus aureus 547 after 48 passages with Linezolid measured after 10 antibiotic-free subculture by multi-step resistance selection technique; type: functional; method in brief: as §1
Staphylococcus aureus [23] = assay: Antimicrobial activity against vancomycin-resistant Staphylococcus aureus 509 Michigan after 28 passages with Linezolid measured after 10 antibiotic-free subculture by multi-step resistance selection technique; type: functional; method in brief: as §6
Staphylococcus aureus [24] = assay: Antimicrobial activity against methicillin-susceptible Staphylococcus aureus 540 after 36 passages by multi-step resistance selection technique; type: functional; method in brief: as §3
Staphylococcus aureus [25] = assay: Antimicrobial activity against methicillin and vancomycin-resistant Staphylococcus aureus 509 after single-step resistance selection by agar dilution CLSI method; type: functional; method in brief: as §4
Staphylococcus aureus [26] = assay: Antimicrobial activity against methicillin-resistant Staphylococcus aureus 525 after single-step resistance selection by agar dilution CLSI method; type: functional; method in brief: as §4
Staphylococcus aureus [27] = assay: Antimicrobial activity against panton-valentine leukocidin-positive community-acquired methicillin-resistant Staphylococcus aureus 490 after 22 passages by multi-step resistance selection technique; type: functional; method in brief: as §7
Staphylococcus aureus [28] = assay: Antimicrobial activity against methicillin-resistant Staphylococcus aureus 481 after single-step resistance selection by agar dilution CLSI method; type: functional; method in brief: as §4
Staphylococcus aureus [29] = assay: Antimicrobial activity against vancomycin-intermediate Staphylococcus aureus 555 Hershey after 50 passages by multi-step resistance selection technique; type: functional; method in brief: as §7
Staphylococcus aureus [30] = assay: Antimicrobial activity against vancomycin-resistant Staphylococcus aureus 509 Michigan by agar dilution CLSI method; type: functional
Method in brief: (§8)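 Agar dilution MIC per CLSI methodology; calcium supplemented for daptomycin testing; vancomycin plates read after a full 24-h incubation.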

Staphylococcus aureus [31] = assay: Antimicrobial activity against vancomycin-resistant Staphylococcus aureus 509 Michigan after 14 passages with CG400549 measured after 10 antibiotic-free subculture by multi-step resistance selection technique; type: functional; method in brief: as §6
Staphylococcus aureus [32] = assay: microbe, parasite or virus in culture; details: 481
Staphylococcus aureus [33] = assay: Antimicrobial activity against vancomycin-resistant Staphylococcus aureus 510 Hershey by agar dilution CLSI method; type: functional; method in brief: as §8
Staphylococcus aureus [34] = assay: Antimicrobial activity against vancomycin-intermediate Staphylococcus aureus 555 Hershey by agar dilution CLSI method; type: functional; method in brief: as §8
Staphylococcus aureus [35] = assay: Antimicrobial activity against vancomycin-intermediate Staphylococcus aureus 504 after 50 passages by multi-step resistance selection technique; type: functional; method in brief: as §2
Staphylococcus aureus [36] = assay: microbe, parasite or virus in culture; details: 547
Staphylococcus aureus [37] = assay: Antimicrobial activity against panton-valentine leukocidin-positive community-acquired methicillin-resistant Staphylococcus aureus 490 after 50 passages by multi-step resistance selection technique
Staphylococcus aureus [38] = assay: Antimicrobial activity against vancomycin-intermediate Staphylococcus aureus 555 Hershey after 14 passages with CG400549 measured after 10 antibiotic-free subculture by multi-step resistance selection technique; type: functional; method in brief: as §6
Staphylococcus aureus [39] = assay: Antimicrobial activity against vancomycin-resistant Staphylococcus aureus 509 Michigan after 20 passages with daptomycin measured after 10 antibiotic-free subculture by multi-step resistance selection technique; type: functional; method in brief: as §6
Staphylococcus aureus [40] = assay: Antimicrobial activity against vancomycin-resistant Staphylococcus aureus 510 Hershey after 14 passages with CG400549 measured after 10 antibiotic-free subculture by multi-step resistance selection technique; type: functional; method in brief: as §6
Staphylococcus aureus [41] = assay: Antimicrobial activity against methicillin-susceptible Staphylococcus aureus 540 after 50 passages by multi-step resistance selection technique
Staphylococcus aureus [42] = assay: microbe, parasite or virus in culture; details: 543
Staphylococcus aureus [43] = assay: microbe, parasite or virus in culture; details: 525

Structure (SMILES): CC(=O)NC[C@H]1CN(c2ccc(N3CCOCC3)c(F)c2)C(=O)O1 [LINEZOLID]
- MIC (Staphylococcus aureus [1]): 32 µg/mL (≈ 94.9 µM)
- MIC (Staphylococcus aureus [2]): 8 µg/mL (≈ 23.7 µM)
- MIC (Staphylococcus aureus [3]): 32 µg/mL (≈ 94.9 µM)
- MIC (Staphylococcus aureus [4]): 0.5 µg/mL (≈ 1.48 µM)
- MIC (Staphylococcus aureus [5]): 0.5 µg/mL (≈ 1.48 µM)
- MIC50 (Staphylococcus aureus [6]): 1 µg/mL (≈ 2.96 µM)
- MIC90 (Staphylococcus aureus [6]): 2 µg/mL (≈ 5.93 µM)
- MIC50 (Staphylococcus aureus [7]): 1 µg/mL (≈ 2.96 µM)
- MIC90 (Staphylococcus aureus [7]): 2 µg/mL (≈ 5.93 µM)
- MIC (Staphylococcus aureus [8]): 0.5 µg/mL (≈ 1.48 µM)
- MIC (Staphylococcus aureus [9]): 32 µg/mL (≈ 94.9 µM)
- MIC (Staphylococcus aureus [10]): 32 µg/mL (≈ 94.9 µM)
- MIC (Staphylococcus aureus [11]): 0.5 µg/mL (≈ 1.48 µM)
- MIC (Staphylococcus aureus [12]): 16 µg/mL (≈ 47.4 µM)
- MIC (Staphylococcus aureus [13]): 0.5 µg/mL (≈ 1.48 µM)
- MIC (Staphylococcus aureus [14]): 1 µg/mL (≈ 2.96 µM)
- MIC (Staphylococcus aureus [15]): 0.5 µg/mL (≈ 1.48 µM)
- MIC (Staphylococcus aureus [16]): 16 µg/mL (≈ 47.4 µM)
- MIC (Staphylococcus aureus [17]): 32 µg/mL (≈ 94.9 µM)
- MIC (Staphylococcus aureus [18]): 32 µg/mL (≈ 94.9 µM)
- MIC (Staphylococcus aureus [19]): 0.5 µg/mL (≈ 1.48 µM)
- MIC (Staphylococcus aureus [20]): 8 µg/mL (≈ 23.7 µM)
- MIC (Staphylococcus aureus [21]): 16 µg/mL (≈ 47.4 µM)
- MIC (Staphylococcus aureus [22]): 32 µg/mL (≈ 94.9 µM)
- MIC (Staphylococcus aureus [23]): 32 µg/mL (≈ 94.9 µM)
- MIC (Staphylococcus aureus [24]): 32 µg/mL (≈ 94.9 µM)
- MIC (Staphylococcus aureus [25]): 0.5 µg/mL (≈ 1.48 µM)
- MIC (Staphylococcus aureus [26]): 0.5 µg/mL (≈ 1.48 µM)
- MIC (Staphylococcus aureus [27]): 32 µg/mL (≈ 94.9 µM)
- MIC (Staphylococcus aureus [28]): 0.5 µg/mL (≈ 1.48 µM)

Structure (SMILES): CN[C@H](CC(C)C)C(=O)N[C@H]1C(=O)N[C@@H](CC(N)=O)C(=O)N[C@H]2C(=O)N[C@H]3C(=O)N[C@H](C(=O)N[C@H](C(=O)O)c4cc(O)cc(O)c4-c4cc3ccc4O)[C@H](O)c3ccc(c(Cl)c3)Oc3cc2cc(c3O[C@@H]2O[C@H](CO)[C@@H](O)[C@H](O)[C@H]2O[C@H]2C[C@](C)(N)[C@H](O)[C@H](C)O2)Oc2ccc(cc2Cl)[C@H]1O [VANCOMYCIN]
- MIC (Staphylococcus aureus [29]): 8 µg/mL (≈ 5.52 µM)
- MIC (Staphylococcus aureus [30]): > 64 µg/mL
- MIC (Staphylococcus aureus [31]): 16 µg/mL (≈ 11 µM)
- MIC50 (Staphylococcus aureus [6]): 1 µg/mL (≈ 0.69 µM)
- MIC90 (Staphylococcus aureus [6]): 2 µg/mL (≈ 1.38 µM)
- MIC50 (Staphylococcus aureus [7]): 1 µg/mL (≈ 0.69 µM)
- MIC90 (Staphylococcus aureus [7]): 2 µg/mL (≈ 1.38 µM)
- MIC (Staphylococcus aureus [32]): 8 µg/mL (≈ 5.52 µM)
- MIC (Staphylococcus aureus [33]): 64 µg/mL (≈ 44.2 µM)
- MIC (Staphylococcus aureus [14]): 8 µg/mL (≈ 5.52 µM)
- MIC (Staphylococcus aureus [34]): 8 µg/mL (≈ 5.52 µM)
- MIC (Staphylococcus aureus [35]): 8 µg/mL (≈ 5.52 µM)
- MIC (Staphylococcus aureus [20]): 8 µg/mL (≈ 5.52 µM)
- MIC (Staphylococcus aureus [36]): 8 µg/mL (≈ 5.52 µM)
- MIC (Staphylococcus aureus [37]): 8 µg/mL (≈ 5.52 µM)
- MIC (Staphylococcus aureus [23]): > 64 µg/mL
- MIC (Staphylococcus aureus [38]): 8 µg/mL (≈ 5.52 µM)
- MIC (Staphylococcus aureus [39]): 32 µg/mL (≈ 22.1 µM)
- MIC (Staphylococcus aureus [40]): 16 µg/mL (≈ 11 µM)
- MIC (Staphylococcus aureus [41]): 8 µg/mL (≈ 5.52 µM)
- MIC (Staphylococcus aureus [42]): 8 µg/mL (≈ 5.52 µM)
- MIC (Staphylococcus aureus [43]): 8 µg/mL (≈ 5.52 µM)
